Compounds with a hit are over-represented: about 1.9% of the library has one in this group of screens.
ADAM10 inh = inhibits human ADAM10 | inhibition, % at 7 µM | O14672 | recombinant ADAM10, EDANS/DABCYL FRET peptide cleavage, 3 h | 0.62% of 370,000 active;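 active = inhibition above a per-campaign cutoff equal to the mean of compounds falling between control-based bounds plus 3 SD, cut at about 20% in these data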;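 also: 0% = DMSO wells while the 100% control is not disclosed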
Target sequence (O14672 214-748 limits assumed): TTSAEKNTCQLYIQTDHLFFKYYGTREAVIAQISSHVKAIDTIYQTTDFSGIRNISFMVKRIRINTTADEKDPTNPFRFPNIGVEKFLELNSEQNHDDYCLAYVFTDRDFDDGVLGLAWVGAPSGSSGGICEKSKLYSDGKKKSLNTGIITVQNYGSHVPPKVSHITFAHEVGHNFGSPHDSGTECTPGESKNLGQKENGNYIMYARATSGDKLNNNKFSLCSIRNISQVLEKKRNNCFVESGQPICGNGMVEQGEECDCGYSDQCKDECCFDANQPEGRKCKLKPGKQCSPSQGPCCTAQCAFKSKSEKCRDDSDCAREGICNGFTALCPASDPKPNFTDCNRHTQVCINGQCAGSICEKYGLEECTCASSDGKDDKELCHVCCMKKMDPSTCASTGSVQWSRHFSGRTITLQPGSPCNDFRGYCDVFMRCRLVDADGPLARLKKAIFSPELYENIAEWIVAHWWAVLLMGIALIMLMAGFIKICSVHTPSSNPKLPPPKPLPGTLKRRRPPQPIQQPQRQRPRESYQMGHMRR
FAS TE block = inhibitors of human fatty acid synthase thioesterase domain. recombinant FAS-TE, OMFH fluorogenic substrate, fluorescence endpoint. inhibition, % at 15 µM. P49327. AID 602261. 0.67% of 360,000 active;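 active = compounds whose normalised, plate-corrected inhibition of enzyme fluorescence in the single-dose primary screen is 50% or more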;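 also: 0% = DMSO with enzyme and 100% = substrate without enzyme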
ADAM17 inh = inhibitors of human ADAM17 | P78536 | recombinant ADAM17, EDANS/DABCYL FRET peptide cleavage | inhibition, % at 6.95 µM | 0.83% of 370,000 active | AID 720648;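 active = inhibition above the mean of compounds lying between control limits plus 3 SD, set per campaign, cut at about 8.5% in these data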;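 also: 0% = DMSO-only wells as the low control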
SENP1 inh = inhibitors of human SENP1 SUMO protease catalytic domain; Q9P0U3; recombinant SENP1 catalytic domain, CyPet-SUMO1-YPet FRET cleavage; inhibition, % at 10 µM; 0.21% of 360,000 active; AID 624204;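 active = inhibition at least 30% at 10 µM, raw YFP signal under a set limit, fluorescence ratio 0.5 to 1.5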;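 also: 0% = enzyme with DMSO and 100% = no enzyme wells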
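Controls: no-enzyme wells low, DMSO-plus-enzyme wells high control. Test system: human recombinant His6-tagged SENP1 catalytic domain enzyme. Reagent: SFCypet-SUMO1-SFYpet FRET protein substrate, 25 nM final. Doses: one dose per compound, 10 µM, 0.5% DMSO. Detection: FRET, CFP and YFP emission. Timing: 50 min reaction at room temperature.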
ADAM10 ctr = counter-screen for ADAM17 exosite inhibitors: inhibitors of human ADAM10. shares compounds with ADAM17 inh. recombinant ADAM10, EDANS/DABCYL FRET peptide cleavage, 3 h. inhibition, % at 6.95 µM. 47% of 2,900 active;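 active = mean inhibition over the triplicate runs exceeds the activity threshold set in the earlier primary screen, cut at about 20% in these data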;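 also: 0% = DMSO wells and 100% = marimastat wells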
ADAM17 confirm = confirmation of inhibitors of human ADAM17. AID 743257. recombinant ADAM17, EDANS/DABCYL QFRET peptide cleavage. shares compounds with ADAM17 inh. 65% of 2,900 active. inhibition, % at 6.95 µM;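 active = mean inhibition across replicates above the hit cutoff set in the primary screen, cut at about 8.5% in these data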;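 also: 0% = DMSO wells and 100% = marimastat wells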
The depositor's hits bear a star; nt = no result given.

SMILES	ADAM10 inh	FAS TE block	ADAM17 inh	SENP1 inh	ADAM10 ctr	ADAM17 confirm
O=C(Cc1noc2ccccc12)NNC(=S)Nc1ccc(Cl)cc1	14	3	12*	0	3	1
S=C(Nc1cc(Cl)cc(Cl)c1)NC(c1ccccc1)c1ccccc1	11	nt	4	nt	nt	nt
CC1(c2nnc(Cc3ccccc3)o2)CC(c2ccc(C#N)cc2)=NO1 (configuration not stated)	-4	-2	9.0*	4	-4	0
CC/C(C)=N/Nc1nc2c(c(=O)[nH]c(=O)n2C)n1CCc1ccccc1	-84	-4	-31	-3	nt	nt
CC1(c2nnc(Cc3ccccc3)o2)CC(c2ccc(Cl)cc2)=NO1 (configuration not stated)	-5	8	-3	2	nt	nt
O=C1COc2ccccc2C(c2nnnn2Cc2ccccc2)N1Cc1cccs1 (configuration not stated)	1	nt	0	nt	nt	nt
C[C@@H]1CN(c2ccc(N3CCN(C(=O)OC(C)(C)C)C[C@@H]3C)cc2C#N)C[C@H](C)O1	-85	nt	-8	nt	nt	nt
C[C@@]12C(=O)N(c3cccc(Cl)c3)C(=O)N1[C@H](c1ccc(Cl)cc1)[C@@H]1C(=O)N(C3CCCCC3)C(=O)[C@@H]12	14	59*	10*	1	38*	22*
CC(C)(C)OC(=O)[C@H](Cc1ccccc1)NC(=O)c1nc[nH]c1C(=O)N[C@@H](Cc1ccccc1)C(=O)OC(C)(C)C	2	13	-1	2	nt	nt
COc1ccc(-c2nc(C)ncc2N=Nc2ccccc2)cc1	4	11	0	3	nt	nt
COc1ccc(CN(C(=O)c2nsc(Cl)c2Cl)C(C(=O)NC2CCCC2)c2ccc(C)cc2)cc1 (configuration not stated)	13	28	10*	-1	14	14*
Cc1ccc(S(=O)(=O)N/N=C\c2ccc(Cl)c([N+](=O)[O-])c2)cc1	2	36	2	1	nt	nt
C[C@H](CO)N1C[C@H](C)[C@@H](CN(C)C(=O)Nc2ccc(C(F)(F)F)cc2)Oc2c(NS(=O)(=O)c3ccc(F)cc3)cccc2C1=O	10	6	5	1	nt	nt
O=C(Cc1ccc(S(=O)(=O)N2CCCCC2)s1)Nc1ccc(F)c(F)c1	20	24	10.0*	-1	36*	13*
COc1ccc(C(=O)N(C)[C@H]2C[C@H]3c4[nH]c5c(-c6ccccc6)cccc5c4CCN3C(=O)[C@H]2[C@H](C)O)cc1	-53	nt	-14	nt	nt	nt
CC(C)(C)c1ccc(S(=O)(=O)Nc2ccc(C(=O)N3CCCC3)cc2)cc1	5	4	0	2	nt	nt
O=C(Nc1ccn(Cc2ccccc2F)n1)c1ccc(COc2ccccc2Cl)cc1	19	-32	13*	2	31*	18*
N=c1c2c(ncn1CCN1CCOCC1)Oc1ccc3ccccc3c1C2c1ccccc1 (configuration not stated)	11	8	4	1	nt	nt
CCCCn1c(-c2csc3c2CCCC3)n[nH]c1=S	6	nt	13*	nt	10	5
CCOC(=O)C1(Cc2ccccc2)CCN(Cc2ccc(C(F)(F)F)cc2)CC1	-2	nt	1	nt	nt	nt
CC(C)(C)OC(=O)CNC(=O)c1[nH]cnc1C(=O)NC1CCN(C(=O)OC(C)(C)C)CC1	1	nt	-2	nt	nt	nt
O=C(NC1CCCCN(Cc2ccc(Cl)cc2)C1=O)C1C2CC3CC(C2)CC1C3 (configuration not stated)	-1	nt	-7	nt	nt	nt
CC(C)c1cccc(-c2csc(C(O)c3cccc(Cl)c3)n2)c1 (configuration not stated)	12	20	9.7*	1	19	13*
CC(C)(C)OC(=O)NCCCC[C@H](NC(=O)c1nc[nH]c1C(=O)NCc1ccccc1)C(=O)OC(C)(C)C	17	55*	9.2*	1	35*	20*
CCOC(=O)C1=CCN(S(=O)(=O)c2ccc(C)cc2)C1c1cccs1 (configuration not stated)	17	2	11*	3	6	7
SMILES	ADAM10 inh	FAS TE block	ADAM17 inh	SENP1 inh	ADAM10 ctr	ADAM17 confirm
COC(=O)CN1C(c2ccc(Cl)cc2)=Nc2ccc(Cl)cc2C1c1ccccc1 (configuration not stated)	12	26	9.0*	-1	23*	13*
COC(=O)[C@]12C[C@H](CC(=O)NCc3ccc(OC)c(OC)c3)C(=O)N(Cc3ccccc3)C1=C[C@H](C(C)(C)C)O[C@@H]2C	-2	nt	1	nt	nt	nt
CCOC(=O)C1=CCC(c2ccccc2)N(S(C)(=O)=O)C1 (configuration not stated)	3	nt	-9	nt	nt	nt
Oc1ccc(C[C@H]2CNC(=S)N2CC2CCCN2C[C@H](Cc2ccc(O)cc2)N2C[C@H](Cc3ccccc3)N(CC3CCCCCC3)C2=S)cc1 (some centres not stated)	14	-85	10.0*	1	43*	23*
CC/C(C)=N/Nc1nc2c(c(=O)[nH]c(=O)n2C)n1Cc1ccccc1	14	-3	9.1*	3	5	3
O=C(Nc1ccc(Nc2ccccc2)cc1)c1c(Cl)cccc1Cl	12	25	3	0	nt	nt
CCSc1nc(-c2ccco2)ccc1C#N	-17	40	14*	-36	-392	-76
Cc1ccc(S(=O)(=O)N2CCN(C(=O)COC(=O)c3ncc(Cl)c(Cl)c3Cl)CC2)c(C)c1	-11	33	9.0*	2	8	8.9*
CC(=O)NC(c1cccc(F)c1)c1nc(/C=C/c2ccccc2)cs1 (configuration not stated)	9	17	11*	3	11	6
CC(C)(C)OC(=O)N1CCCC(C(=O)Nc2cccc(C(=O)NCCCc3ccccc3)c2)C1 (configuration not stated)	10	5	12*	1	20	10*
Nc1nonc1-c1nc2ccccc2n1CC(=O)N1CCCCC1	12	0	9.9*	-7	-12	-1
COc1ccc(NS(=O)(=O)c2cc(NC(=O)c3cccs3)ccc2N2CCCC2)cc1	19	33	9.1*	0	18	11*
O=C(CNC(=O)c1ccccc1F)N/N=C/c1cc(Br)ccc1OCc1ccccc1	19	17	8.8*	2	32*	15*
COc1ccc(S(=O)(=O)Nc2cccc3c2O[C@H](CN(C)C(=O)Nc2ccc(C(F)(F)F)cc2)[C@@H](C)CN([C@H](C)CO)C3=O)cc1	21*	29	16*	0	21*	14*
CN(C(=O)c1ccc(NC(=O)Cc2cccc(NC(=O)C3CCCN(C(=O)C4CCCC4)C3)c2)cc1)C1CCCC1 (configuration not stated)	5	0	9.4*	1	18	9
CCN(CC)S(=O)(=O)c1cc(NC(=O)Cc2ccc(S(=O)(=O)N3CCOCC3)s2)ccc1Cl	3	22	9.9*	-9	15	12*
Cc1cccc(NC(=O)c2nc[nH]c2C(=O)N[C@@H](Cc2ccccc2)C(=O)OC(C)(C)C)c1	1	19	-4	1	nt	nt
